Test [1] has as its target T1, DnaK-DnaJ (Escherichia coli, UniProt P0A6Y8). Kind of test: High throughput ATPase assay of DnaK-DnaJ. It is filed as biochemical. The settings on record: for inhibition of DnaK-DnaJ ATPase activity upon re-testing: repurchased (fresh) samples.
The target of test [2] is firefly luciferase [luciferase: P08659]. Kind of test: ELISA.
The target of test [3] is DnaK binding to luciferase (Escherichia coli, UniProt P0A6Y8). Kind of test: ELISA of DnaK binding to the model substrate firefly luciferase. The settings on record: 0.05 μM DnaK + 1 mM ATP. In general terms: ELISA stands for enzyme-linked immunosorbent assay.
In test [4] the target is T1, DnaK-DnaJ. Kind of test: DnaJ-mediated stimulation of ATP turnover by DnaK. The settings on record: DnaK 0.6 μM. It counts as biochemical. A digest of the protocol:
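E. coli DnaK (purified) at 0.6 µM with DnaJ titrated, in 100 mM Tris-HCl, 20 mM KCl, 6 mM MgCl2, 0.01% Triton X-100, pH 7.4. Reaction started with 7 mM ATP stock and run 3 h at 37 °C. Quinaldine red–molybdate reagent added for 2 min, quenched with sodium citrate, then 15 min at 37 °C. Absorbance read at 530 nm; triplicates.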

The target of a further test is DnaK (Escherichia coli, UniProt P0A6Y8). Kind of test: Intrinsic ATPase activity of DnaK. The following applies: without DnaJ stimulation. It is filed as biochemical.

“Also recorded” adds a separate entry of the source.

T1 sequence (P0A6Y8 whole entry): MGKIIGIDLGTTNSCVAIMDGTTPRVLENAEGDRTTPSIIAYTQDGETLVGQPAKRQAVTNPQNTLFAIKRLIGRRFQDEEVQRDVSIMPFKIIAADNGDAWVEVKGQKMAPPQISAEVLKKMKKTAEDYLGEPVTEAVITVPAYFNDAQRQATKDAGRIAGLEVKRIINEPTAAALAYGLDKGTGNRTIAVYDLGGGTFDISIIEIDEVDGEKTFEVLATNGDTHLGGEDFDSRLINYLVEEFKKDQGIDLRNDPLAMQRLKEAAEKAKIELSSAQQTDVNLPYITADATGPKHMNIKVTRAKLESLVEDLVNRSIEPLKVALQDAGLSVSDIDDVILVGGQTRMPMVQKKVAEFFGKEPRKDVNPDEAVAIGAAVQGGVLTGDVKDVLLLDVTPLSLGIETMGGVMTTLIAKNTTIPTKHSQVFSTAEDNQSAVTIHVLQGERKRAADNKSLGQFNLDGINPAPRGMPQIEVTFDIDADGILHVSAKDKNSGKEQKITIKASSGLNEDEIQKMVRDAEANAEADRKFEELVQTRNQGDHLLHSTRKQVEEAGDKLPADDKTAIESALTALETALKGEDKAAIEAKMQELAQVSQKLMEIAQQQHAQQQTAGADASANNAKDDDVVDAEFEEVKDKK
Chain of DnaK binding to luciferase (P0A6Y8 whole entry): as above
Chain of DnaK (P0A6Y8 whole entry): as above
Chain of Escherichia coli heat shock protein 70 (Hsp70/DnaK) (P0A6Y8 whole entry): as above
Chain of firefly luciferase [luciferase: P08659] (P08659 whole entry): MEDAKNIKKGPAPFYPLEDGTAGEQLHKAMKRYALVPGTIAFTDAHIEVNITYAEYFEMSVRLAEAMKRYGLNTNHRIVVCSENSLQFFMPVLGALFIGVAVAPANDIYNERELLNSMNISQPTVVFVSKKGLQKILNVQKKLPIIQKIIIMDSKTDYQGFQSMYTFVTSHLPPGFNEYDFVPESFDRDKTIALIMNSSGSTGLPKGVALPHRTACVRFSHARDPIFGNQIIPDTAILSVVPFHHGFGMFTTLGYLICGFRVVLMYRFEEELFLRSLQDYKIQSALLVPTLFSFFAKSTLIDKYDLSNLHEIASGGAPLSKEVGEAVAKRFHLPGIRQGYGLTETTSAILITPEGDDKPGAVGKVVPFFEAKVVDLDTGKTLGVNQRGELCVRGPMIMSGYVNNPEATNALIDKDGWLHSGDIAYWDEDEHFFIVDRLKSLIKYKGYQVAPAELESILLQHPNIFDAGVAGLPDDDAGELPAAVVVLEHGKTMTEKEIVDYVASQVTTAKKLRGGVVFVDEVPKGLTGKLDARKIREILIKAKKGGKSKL

For the molecule `Cc1cc(C(F)(F)F)c(C#N)c(SCC(=O)c2ccccc2)n1` [3a, 6-methyl-2-((2-oxo-2-phenylethyl)thio)-4-(trifluoromethyl)nicotinonitrile], on DnaK-DnaJ [1], the IC50 (usually the midpoint of a concentration-inhibition curve) was above 500 µM.
As to `CCc1ccc(C2Nc3ccc(C(=O)O)cc3C3C=CCC32)cc1` (stereo not drawn) [1d, 4-(4-ethylphenyl)-3a,4,5,9b-tetrahydro-3H-cyclopenta[c]quinoline-8-carboxylic acid], the “inhibition of DnaK-DnaJ ATPase activity upon re-testing” value (shortened to “inhibition”) at DnaK-DnaJ [1] is recorded as “none of these compounds were inhibitors”.
Regarding `O=C(O)c1ccc2c(c1)C1C=CCC1C(c1cccc(C(F)(F)F)c1)N2` (stereo not drawn) [1c, 4-(3-(trifluoromethyl)phenyl)-3a,4,5,9b-tetrahydro-3H-cyclopenta[c]quinoline-8-carboxylic acid], at DnaK-DnaJ [1], the “inhibition” value was “none of these compounds were inhibitors”.
For the molecule “Escherichia coli heat shock protein 70 (Hsp70/DnaK) (from UniProt P0A6Y8 1-638) (natural protein)”, the dissociation constant Kd (as a rule, the free concentration of one partner at which half of the binding sites on the other are occupied at equilibrium, for simple one-to-one binding) in test [2] was 0.26 µM. This lies in the sub-micromolar range.
Turning to `O=C(O)c1ccc2c(c1)C1C=CCC1C(c1ccc(Cl)cc1)N2` (stereo not drawn) [1b, 4-(4-chlorophenyl)-3a,4,5,9b-tetrahydro-3H-cyclopenta[c]quinoline-8-carboxylic acid], the “inhibition” value against DnaK-DnaJ [1] is recorded as “none of these compounds were inhibitors”.
`CCOC(=O)c1c(N)sc2c1CCN(C(C)=O)C2` [3b, ethyl 6-acetyl-2-amino-4,5,6,7-tetrahydrothieno[2,3-c]pyridine-3-carboxylate]: on DnaK-DnaJ [1], the IC50 was above 500 µM.
Turning to `O=C(O)c1cccc2c1NC(c1ccc([N+](=O)[O-])cc1)C1CC=CC21` (stereo not drawn) [1a, 4-(4-nitrophenyl)-3a,4,5,9b-tetrahydro-3H-cyclopenta[c]quinoline-6-carboxylic acid], the “inhibition” value against DnaK-DnaJ [1] was “none of these compounds were inhibitors”.
As to `CCOC(=O)c1c(N)n(-c2ccccc2)c2nc3ccccc3nc12` [2a, ethyl 2-amino-1-phenyl-1H-pyrrolo[2,3-b]quinoxaline-3-carboxylate], the IC50 at DnaK-DnaJ [1] was above 500 µM.
The same measure, in the same setting: then `CCCCCCn1c(N)c(C(=O)OCC)c2nc3ccccc3nc21` [2b, ethyl 2-amino-1-hexyl-1H-pyrrolo[2,3-b]quinoxaline-3-carboxylate], with above 500 µM.
In the case of `COc1cc(C(=O)NS(=O)(=O)c2ccccc2C)ccc1Cc1cn(C)c2ccc(NC(=O)OC3CCCC3)cc12` [3c, cyclopentyl (3-(2-methoxy-4-((o-tolylsulfonyl)carbamoyl)benzyl)-1-methyl-1H-indol-5-yl) carbamate], the “effect on apparent affinity of DnaK for luciferase” value in test [3] is listed as “significantly improved the apparent affinity; also recorded: significantly enhanced this interaction”. The entries for the “K0.5 of DnaJ” value at DnaK-DnaJ [4] (in presence of 25 μM compound), at DnaK-DnaJ [4] (in presence of 50 μM compound) and at DnaK-DnaJ [4] (in presence of 100 μM compound) were 0.18 ± 0.01 µM, 0.96 ± 0.16 µM and “greater than 2 μM”, respectively. The “effect on the intrinsic ATPase activity of DnaK” value on DnaK is “little effect on the intrinsic ATPase activity”. On DnaK-DnaJ [1], this molecule yielded an IC50 of 37 ± 1 µM.

For the origin of these results see publication PMC3052282 (Journal of biomolecular screening, 2010).
